{
  "source": "PubChem BioAssay AID449761",
  "about": "(Broad Institute, 2010)",
  "note": "Records with an inconclusive call do not appear. Active and inactive are the calls of the source.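 How the source made its calls: active means compounds raising caspase signal with fitted AC50 no more than tenfold above the top tested dose; inconclusive means flat curve at 30 to 70% activity, or unusable fit; inactive means the rest.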",
  "data": [
    {"tested_on": "MEF WT non-primed, caspase-Glo luminescence, 3 h", "experiment": "caspase activation in non-primed cells, dose response, counter-screen for Bcl2-A1 inhibitor project, cell-based, caspase-Glo luminescence, 3 h (AID 449761)", "in_short": "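Test system – Non-primed wild-type MEF cells · Timing – 3 h compound at 37 °C, 1 h detection at room temperature · Technique – CaspaseGlo luminescence, reagent diluted 1:1 in 50 mM HEPES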", "values": [
      {"smiles": "COc1ccc(C2CC(c3c(O)cc(C)oc3=O)=NCCS2)c(OC)c1", "note": "(stereo not drawn)", "AC50": "> 35 µM (inactive)"},
      {"smiles": "COc1cc(-c2cc(-c3ccccc3)nc(SCC(=O)Nc3nccs3)c2C#N)cc(OC)c1OC", "AC50": "> 35 µM (inactive)"},
      {"smiles": "O=C(NCc1ccccc1Br)c1cccc2c1C(=O)c1ccc(-c3ccc(OC(F)(F)F)cc3)cc1S2(=O)=O", "AC50": "> 35 µM (inactive)"},
      {"smiles": "O=C(Nc1ccc([N+](=O)[O-])cc1)C(Cc1ccccc1)N1C(=O)c2cccc3cccc(c23)C1=O", "note": "(stereo not drawn)", "AC50": "> 35 µM (inactive)"},
      {"smiles": "COc1ccc(NC(=O)CSc2nc3ccc(Nc4nc(N5CCOCC5)nc(N5CCOCC5)n4)cc3s2)cc1", "AC50": "> 35 µM (inactive)"},
      {"smiles": "COc1ccc(C[C@H]2NC[C@H](O)[C@H]2OC(C)=O)cc1", "AC50": "> 35 µM (inactive)"},
      {"smiles": "CCOC(=O)N1C(=O)[C@@](c2ccc(Cl)cc2)(C(C)C)N1C(=O)OCC", "AC50": "> 35 µM (inactive)"},
      {"smiles": "NS(=O)(=O)c1ccc(N/N=C2/CCCCC2C2CCCCC2)c([N+](=O)[O-])c1", "note": "(stereo not drawn)", "AC50": "33.5 µM"},
      {"smiles": "CCOC(=O)CSC1=N/C(=C/c2ccc(-n3cncn3)cc2)C(=O)N1C(C)=O", "AC50": "> 35 µM (inactive)"},
      {"smiles": "CCS(=O)(=O)c1ncc(Cl)c(C(=O)Nc2ccccc2OC)n1", "AC50": "> 35 µM (inactive)"},
      {"smiles": "Cc1ccc(S(=O)(=O)N(C)Cc2ccc(C(=O)N/N=C/c3ccc(OC(F)F)cc3)cc2)cc1", "AC50": "> 35 µM (inactive)"},
      {"smiles": "CCC(Sc1nc2cc3c(cc2c(=O)n1Cc1ccco1)OCO3)C(=O)Nc1cccc(OC)c1", "note": "(stereo not drawn)", "AC50": "> 35 µM (inactive)"},
      {"smiles": "COc1ccc(OC)c2sc(N(CCCN(C)C)C(=O)c3ccc(S(=O)(=O)N4CCc5ccccc5C4)cc3)nc12", "AC50": "> 35 µM (inactive)"},
      {"smiles": "C=CC(=O)Nc1ccc(CN2C(=O)N(c3c(Cl)c(OC)cc(OC)c3Cl)Cc3cnc(NCCCCN(CC)CC)nc32)cc1", "AC50": "> 35 µM (inactive)"},
      {"smiles": "O=C(NN=C1c2ccccc2-c2ccccc21)c1cccc(Br)c1", "AC50": "35.6 µM"},
      {"smiles": "CN(C)CCCN(C(=O)c1cc2cc([N+](=O)[O-])ccc2s1)c1nc2cc3c(cc2s1)OCCO3", "AC50": "> 35 µM (inactive)"},
      {"smiles": "Cc1ccc(C(=O)/C=C/C(=O)c2ccc(C)cc2)cc1", "AC50": "5.73 µM"},
      {"smiles": "O=C(Nc1ccc2oc(-c3ccccc3)nc2c1)c1ccccc1F", "AC50": "> 35 µM (inactive)"},
      {"smiles": "COc1cc2cnc(-c3ccccc3)c(-c3cccc(C(F)(F)F)c3)c2cc1OC", "AC50": "> 35 µM (inactive)"},
      {"smiles": "CC(=O)OC(C)(C)/C=C/C(=O)[C@](C)(O)C1[C@H](O)C[C@@]2(C)C3CC=C4C(C[C@H](O)C(=O)C4(C)C)[C@]3(C)C(=O)C[C@]12C", "note": "(stereo partly drawn)", "AC50": "> 35 µM (inactive)"},
      {"smiles": "CCOc1cc(/C=C2/C(=N)N3C=CSC3=NC2=O)ccc1OCCCOc1ccccc1C", "AC50": "8.09 µM"},
      {"smiles": "CC(C)N=c1scc(-c2ccco2)n1/N=C/c1ccc(O)c(O)c1", "AC50": "> 35 µM (inactive)"},
      {"smiles": "Nc1c(C(=O)Nc2ccc(S(=O)(=O)N3CCCC3)cc2)sc2nc3ccc(OC(F)(F)F)cc3cc12", "AC50": "30.7 µM"},
      {"smiles": "COc1ccc(N(C(=O)CCl)C(C(=O)NCCc2ccccc2)c2cccs2)cc1Cl", "note": "(stereo not drawn)", "AC50": "27.4 µM"},
      {"smiles": "Cc1ccc(-c2nc(NC(=O)c3nn(C)cc3[N+](=O)[O-])sc2C)cc1C", "AC50": "5.21 µM"},
      {"smiles": "Cc1nn(-c2ccccc2)c(C)c1/C=N/NC(=O)CSc1nc2ccccc2c(=O)n1-c1ccc(Br)cc1", "AC50": "36 µM"},
      {"smiles": "O=C(COc1ccc(/C=N/NC(=O)c2cc3ccccc3o2)cc1Cl)Nc1ccccc1", "AC50": "9.56 µM"},
      {"smiles": "CCOc1cc(C(=O)CSc2nnc(CNc3ccc(Cl)cc3)o2)ccc1NC(=O)CC", "AC50": "16 µM"},
      {"smiles": "Cc1c(CCOC(=O)c2ccc(N3CCOCC3)c([N+](=O)[O-])c2)sc[n+]1CC#N", "AC50": "> 35 µM (inactive)"},
      {"smiles": "CCc1nnc(NC(=O)CSc2nc(-c3ccccc3)cc(-c3ccc(F)cc3)c2C#N)s1", "AC50": "32.2 µM"},
      {"smiles": "C=C1/C=C(\\C)[C@](C)(O)C[C@H](O)CC(=O)[C@H](O)[C@@H](O)[C@H](C)C[C@H](C)OC(=O)/C(C)=C/CC/C=C/[C@@H]2O[C@H]2C[C@H](C)C1", "AC50": "> 35 µM (inactive)"},
      {"smiles": "CCn1c(Cl)c(C=O)s/c1=N\\S(=O)(=O)c1ccccc1", "AC50": "> 35 µM (inactive)"},
      {"smiles": "CCc1nn(-c2cc(Oc3cccc4ccccc34)nc(-c3ccccc3)n2)c(N)c1C#N", "AC50": "> 35 µM (inactive)"},
      {"smiles": "COc1ccc2c(-c3cc4ccc(OCc5ccc(F)cc5)cc4oc3=O)cc(=O)oc2c1", "AC50": "23.9 µM"},
      {"smiles": "Cc1ccc2nc(N(CCCN(C)C)C(=O)c3ccc(S(=O)(=O)N4CCc5ccccc5C4)cc3)sc2c1", "AC50": "> 35 µM (inactive)"},
      {"smiles": "Cc1ccc2c(c1)c(C1=c3ccccc3=NC1=O)c(O)n2C", "AC50": "> 35 µM (inactive)"},
      {"smiles": "COc1ccc(OC)c(NC(=O)c2cc(-c3cc(C)ccc3O)n[nH]2)c1", "AC50": "> 35 µM (inactive)"},
      {"smiles": "CCOC(=O)c1sc(NC(=O)CSc2nc(C)cc(C)c2C#N)c(C#N)c1C", "AC50": "> 35 µM (inactive)"},
      {"smiles": "COc1ccc2[nH]c3c(=O)n(/N=C/[C@H]4C(C)C=C(C)CC4C)c(=O)[nH]c3c2c1", "note": "(stereo partly drawn)", "AC50": "10.1 µM"},
      {"smiles": "Cc1occc1-c1nnc(SCC(=O)NCCc2ccccc2)n1Cc1ccccc1", "AC50": "> 35 µM (inactive)"},
      {"smiles": "CC(C)(C)[C@H](N)C(=O)N[C@H]1CCC2C3CC=C4C[C@@H](O)CC[C@]4(C)C3CC[C@@]21C", "note": "(stereo partly drawn)", "AC50": "> 35 µM (inactive)"},
      {"smiles": "COc1ccc(NC(=O)C(=O)N/N=C\\c2ccc(CNC(=O)C(=O)Nc3ccc(C)c(C)c3)o2)c(OC)c1", "AC50": "23.5 µM"},
      {"smiles": "CCc1ccc(NC(=O)c2nc(S(=O)(=O)Cc3ccccc3)ncc2Cl)cc1", "AC50": "> 35 µM (inactive)"},
      {"smiles": "Cc1ccc(C=C2C(Cl)=C(Cl)C(Cl)=C2Cl)cc1", "AC50": "5.72 µM"},
      {"smiles": "CCC1CCCCN1S(=O)(=O)c1ccc(NC(=O)c2nc(S(C)(=O)=O)ncc2Cl)cc1", "note": "(stereo not drawn)", "AC50": "4.2 µM"},
      {"smiles": "CC(=O)Nc1ccc(NC(=O)C(C)OC(=O)/C=C/c2cn(-c3ccccc3)nc2-c2cccnc2)cc1", "note": "(stereo not drawn)", "AC50": "25 µM"},
      {"smiles": "CCc1ccc(Nc2n[n+](-c3ccccc3)c(/C=C/c3ccccc3)s2)cc1", "AC50": "9.79 µM"},
      {"smiles": "Cc1ccc(NC(=S)NC(NC(=O)Cc2cccc3ccccc23)C(Cl)(Cl)Cl)cc1", "note": "(stereo not drawn)", "AC50": "22.9 µM"},
      {"smiles": "COc1ccc(C(=O)/C=C/C(=O)N(CC(=O)NC2CCCCC2)Cc2cccs2)c(O)c1", "AC50": "23.7 µM"},
      {"smiles": "CCOCCCNC(=O)c1ccc2c(c1)N=C(CC)c1cc(Br)ccc1S2", "AC50": "> 35 µM (inactive)"},
      {"smiles": "COc1cc(/C=C(/C#N)c2nc3ccccc3[nH]2)ccc1OCC(=O)Nc1ccccc1C(C)C", "AC50": "7.53 µM"},
      {"smiles": "O=C(NCc1ccccc1Cl)c1cccc2c1C(=O)c1ccc(-c3ccc(OC(F)(F)F)cc3)cc1S2(=O)=O", "AC50": "> 35 µM (inactive)"},
      {"smiles": "Cc1ccc(C)c(S(=O)(=O)NCC(=O)Nc2sc3c(c2C(N)=O)CCC(C)C3)c1", "note": "(stereo not drawn)", "AC50": "> 35 µM (inactive)"},
      {"smiles": "CCc1ccc2nc(N(CCCN(C)C)C(=O)c3ccc(S(=O)(=O)N4CCc5ccccc5C4)cc3)sc2c1", "AC50": "> 35 µM (inactive)"},
      {"smiles": "COc1cc(SC#N)ccc1N=Cc1c(C)[nH]n(-c2ccc(C)cc2)c1=O", "AC50": "34.5 µM"},
      {"smiles": "CCOC(=O)C1=C(c2ccccc2)O/C(=C(/C#N)C(F)(F)F)S1", "AC50": "> 35 µM (inactive)"},
      {"smiles": "O=S1(=O)CCOC[C@H](CC2CCCCC2)N1Cc1cccc(Cl)c1", "AC50": "> 35 µM (inactive)"},
      {"smiles": "Clc1ccccc1CN(Cc1ccccc1)c1ncnc2nc[nH]c12", "AC50": "> 35 µM (inactive)"},
      {"smiles": "N#CC(C#N)=C1C=CC=CN1/C(=C\\c1ccccc1Cl)C(=O)c1ccccc1", "AC50": "5.01 µM"},
      {"smiles": "COC(=O)[C@@]1(C)CC[C@]2(C)CC[C@@]3(C)C(=CC(=O)C4[C@@]5(C)CC[C@H](O)C(C)(C)[C@@H]5CC[C@]43C)[C@H]2C1", "note": "(stereo partly drawn)", "AC50": "> 35 µM (inactive)"},
      {"smiles": "Oc1[nH]c2ccc(Br)cc2c1N=NC(=S)Nc1ccc(F)cc1", "AC50": "> 35 µM (inactive)"},
      {"smiles": "COC(=O)c1ccc2c(c1)C(C)(C)C(/C=C/c1ccccc1O)=[N+]2C", "AC50": "8.57 µM"},
      {"smiles": "O=C(Nc1ccc2oc(-c3ccccc3Cl)nc2c1)c1cncc(Br)c1", "AC50": "30.7 µM"}
    ]}
  ]
}
